What all share (type): functional, cell-based
The subject of one assay is HeLa. The assay can be described thus: Cytotoxicity against human HeLa cells after 24 to 72 hrs by MTT assay. In outline:
(§1)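 Cells seeded at 5 × 10^4 cells/mL and held 24 h at 37 °C before the test compound was added as a DMSO solution at a range of concentrations. MTT staining was done after 24, 48 and 72 h. Absorbance was read at 490 nm against a negative control. IC50 was the concentration giving 50% cell death, taken from a plot of concentration versus % viability. Camptothecin served as positive control.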
In general terms: Formazan colour is commonly taken as a measure of viable cells.

A further assay relates to K562. Briefly: Cytotoxicity against human K562 cells after 24 to 72 hrs by MTT assay. The procedure, abridged:
as §1

A further assay deals with DU-145. The assay can be described thus: Cytotoxicity against human DU145 cells after 24 to 72 hrs by MTT assay. The procedure, abridged: as §1
The test system of the next assay is HepG2. Briefly: Cytotoxicity against human HepG2 cells after 24 to 72 hrs by MTT assay. In outline: as §1

What is called IC50 is the concentration at which inhibition is half-maximal. Take `CO[C@H]1C=C2[C@@](OC)(C[C@H]3[C@@H]([C@@H](OC(C)=O)[C@H](OC(C)=O)[C@@]4(O)C(C)(C)CC[C@H](OC(C)=O)[C@]34C)[C@]2(C)O)O1`: the IC50 in the assay with HeLa is above 50 µM; in the assay on K562 it was 9.2 µM; with DU-145 it was above 50 µM; in the assay with HepG2, 11.5 µM.
On to `CCO[C@]1(C)[C@@H]2[C@@H](OC(C)=O)[C@H](OC(C)=O)[C@@]3(O)C(C)(C)CC[C@H](OC(C)=O)[C@]3(C)[C@H]2C[C@]12C(=O)O[C@@H]1O[C@@H]12`, for which the IC50 is 12.1 µM in the assay with HeLa, 9.9 µM in the assay with K562, 17.1 µM in the assay with DU-145 and above 50 µM in the assay on HepG2.
For `CC(=O)O[C@H]1[C@@H]2OC(=O)[C@@H]3c4ccoc4C[C@@H]([C@@H]23)[C@@]2(C)[C@@H](O)CCC(C)(C)[C@]12O`, the IC50 with HeLa was above 50 µM; in the assay on K562, above 50 µM; with DU-145, 12 µM; with HepG2, 8 µM.
`CC[C@@]1(O)C(=O)OCc2c1cc1n(c2=O)Cc2cc3ccccc3nc2-1` [CAMPTOTHECIN]: the IC50 with HeLa is 0.5 µM; with K562 it was 0.4 µM; with DU-145 it was 0.8 µM; with HepG2, 0.6 µM.

(Values after ChEMBL document CHEMBL3091272, “Caesalminaxins A-L, cassane diterpenoids from the seeds of Caesalpinia minax” (J Nat Prod, 2013).)
